Test results published in ChEMBL document CHEMBL1667822, “Selective antagonists of mouse trace amine-associated receptor 1 (mTAAR1): discovery of EPPTB (RO5212773)” (Bioorg Med Chem Lett, 2011).
pIC50: −log10 of the molar value.

Tests used:
[1] = target: 5-hydroxytryptamine receptor 3A (Homo sapiens) (UniProt P46098); assay: Displacement of [3H]BRL 43694 from human recombinant 5HT3 receptor expressed in CHO cells; format: cell-based; conditions: concentration not given here
[2] = target: D(2) dopamine receptor (Homo sapiens) (UniProt P14416); assay: Displacement of [3H]spiperone from human recombinant dopamine D2S receptor expressed in HEK293 cells; format: cell-based; conditions: concentration not given here
Sequence of D(2) dopamine receptor (Homo sapiens) (P14416 whole entry): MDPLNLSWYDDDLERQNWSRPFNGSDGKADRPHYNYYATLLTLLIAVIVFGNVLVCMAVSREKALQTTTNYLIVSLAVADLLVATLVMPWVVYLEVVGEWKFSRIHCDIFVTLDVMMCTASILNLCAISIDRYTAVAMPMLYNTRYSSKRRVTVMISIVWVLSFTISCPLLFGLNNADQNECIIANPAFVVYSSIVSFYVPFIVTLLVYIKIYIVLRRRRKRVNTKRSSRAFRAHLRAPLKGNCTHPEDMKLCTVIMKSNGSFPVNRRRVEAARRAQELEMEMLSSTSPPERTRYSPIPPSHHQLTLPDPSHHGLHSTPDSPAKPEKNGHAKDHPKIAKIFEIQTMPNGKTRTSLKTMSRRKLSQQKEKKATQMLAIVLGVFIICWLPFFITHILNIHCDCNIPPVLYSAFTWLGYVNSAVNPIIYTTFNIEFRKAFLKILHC

[3] = target: 5-hydroxytryptamine receptor 1A (Homo sapiens) (UniProt P08908); assay: Displacement of [3H]8-OH-DPAT from human recombinant 5HT1A receptor expressed in HEK293 cells; format: cell-based; conditions: concentration not given here
[4] = target: Somatostatin receptor (Mus musculus) (UniProt P30935+O08858+P30875+P30873+P49660); assay: Inhibition of mouse somatostatin receptor at 10 uM; format: protein assay
[5] = target: Nociceptin receptor (Homo sapiens) (UniProt P41146); assay: Displacement of [3H]nociceptin from human recombinant ORL1 receptor expressed in H recombinant HEK293 cells; format: cell-based; conditions: concentration not given here
[6] = target: Beta-2 adrenergic receptor (Homo sapiens) (UniProt P07550); assay: Displacement of [3H](-)CGP 12177 from human recombinant beta2 receptor expressed in CHO cells; format: cell-based; conditions: concentration not given here
Sequence of Beta-2 adrenergic receptor (Homo sapiens) (P07550 whole entry, looked up): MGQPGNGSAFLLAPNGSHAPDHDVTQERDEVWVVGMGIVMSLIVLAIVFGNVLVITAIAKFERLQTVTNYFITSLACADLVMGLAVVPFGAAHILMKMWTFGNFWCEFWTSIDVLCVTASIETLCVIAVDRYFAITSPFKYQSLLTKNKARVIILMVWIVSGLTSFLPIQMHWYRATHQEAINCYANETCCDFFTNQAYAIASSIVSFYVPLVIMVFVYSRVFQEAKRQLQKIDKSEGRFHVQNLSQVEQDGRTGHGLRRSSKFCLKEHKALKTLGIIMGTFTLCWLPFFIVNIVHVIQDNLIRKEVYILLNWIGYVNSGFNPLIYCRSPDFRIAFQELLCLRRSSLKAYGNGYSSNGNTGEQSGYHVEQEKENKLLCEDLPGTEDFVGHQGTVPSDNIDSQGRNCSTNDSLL

[7] = target: Adrenergic receptor alpha-2 (Rattus norvegicus) (UniProt P22086+P19328+P22909); assay: Displacement of [3H]RX8210 from alpha2 receptor in rat cerebral cortex; format: tissue-based; conditions: concentration not given here
[8] = target: C-C chemokine receptor type 1 (Homo sapiens) (UniProt P32246); assay: Displacement of [125I]MIP-1a from human recombinant CCR1 receptor expressed in HEK293 cells; format: cell-based; conditions: concentration not given here
Sequence of C-C chemokine receptor type 1 (Homo sapiens) (P32246 whole entry): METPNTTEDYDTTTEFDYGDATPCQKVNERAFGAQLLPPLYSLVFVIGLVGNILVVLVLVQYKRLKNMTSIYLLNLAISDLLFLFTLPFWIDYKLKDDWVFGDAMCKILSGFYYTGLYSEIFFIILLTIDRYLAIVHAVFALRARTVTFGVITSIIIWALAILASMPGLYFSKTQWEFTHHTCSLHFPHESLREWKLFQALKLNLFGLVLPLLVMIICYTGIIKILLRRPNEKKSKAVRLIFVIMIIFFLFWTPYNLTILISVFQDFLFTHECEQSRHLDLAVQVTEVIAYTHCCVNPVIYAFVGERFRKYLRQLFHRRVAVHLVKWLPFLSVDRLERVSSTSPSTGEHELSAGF

[9] = target: Muscarinic acetylcholine receptor M2 (Homo sapiens) (UniProt P08172); assay: Displacement of [3H]AF-DX 384 from human recombinant muscarinic M2 receptor expressed in CHO cells; format: cell-based; conditions: concentration not given here
[10] = target: Substance-K receptor (Homo sapiens) (UniProt P21452); assay: Displacement of [125I]NKA from human recombinant NK2 receptor expressed in CHO cells; format: cell-based; conditions: concentration not given here
[11] = target: 5-hydroxytryptamine receptor 2A (Homo sapiens) (UniProt P28223); assay: Displacement of [3H]Ketanserin from human recombinant 5HT2A receptor expressed in HEK293 cells; format: cell-based; conditions: concentration not given here
Sequence of 5-hydroxytryptamine receptor 2A (Homo sapiens) (P28223 whole entry): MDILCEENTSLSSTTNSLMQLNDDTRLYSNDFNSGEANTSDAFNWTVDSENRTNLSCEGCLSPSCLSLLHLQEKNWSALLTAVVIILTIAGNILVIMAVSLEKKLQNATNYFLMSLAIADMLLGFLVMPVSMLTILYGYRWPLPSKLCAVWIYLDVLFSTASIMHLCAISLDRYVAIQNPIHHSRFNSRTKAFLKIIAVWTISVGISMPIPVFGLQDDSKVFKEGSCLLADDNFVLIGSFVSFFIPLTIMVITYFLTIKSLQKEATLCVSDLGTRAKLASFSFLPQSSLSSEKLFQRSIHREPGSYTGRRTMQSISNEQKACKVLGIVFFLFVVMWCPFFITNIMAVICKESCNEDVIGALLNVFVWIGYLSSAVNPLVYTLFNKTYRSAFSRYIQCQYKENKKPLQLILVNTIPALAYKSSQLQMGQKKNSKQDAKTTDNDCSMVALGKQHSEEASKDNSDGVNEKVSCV

[12] = target: Galanin receptor type 2 (Homo sapiens) (UniProt O43603); assay: Displacement of [125I]Galanin from human recombinant GAL2 receptor expressed in CHO cells; format: cell-based; conditions: concentration not given here
Sequence of Galanin receptor type 2 (Homo sapiens) (O43603 whole entry): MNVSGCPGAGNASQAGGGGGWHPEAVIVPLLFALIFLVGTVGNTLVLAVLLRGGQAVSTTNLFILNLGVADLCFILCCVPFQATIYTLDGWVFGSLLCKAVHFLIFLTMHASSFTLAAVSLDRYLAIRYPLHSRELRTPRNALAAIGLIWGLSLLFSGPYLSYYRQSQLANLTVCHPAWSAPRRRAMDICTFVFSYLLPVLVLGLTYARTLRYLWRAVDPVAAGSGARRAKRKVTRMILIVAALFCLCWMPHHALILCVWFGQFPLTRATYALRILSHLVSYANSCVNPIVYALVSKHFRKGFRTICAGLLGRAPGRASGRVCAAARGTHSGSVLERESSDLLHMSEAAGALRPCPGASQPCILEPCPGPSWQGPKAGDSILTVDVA

[13] = target: Cannabinoid receptor 1 (Homo sapiens) (UniProt P21554); assay: Inhibition of human cannabinoid CB1 receptor at 10 uM
[14] = target: T1, Trace amine-associated receptor 1 (Homo sapiens, UniProt Q96RJ0); assay: Antagonist activity at human TAAR1 assessed as reversal of endogenous beta-PEA effect; format: functional
T1 sequence (Q96RJ0 whole entry): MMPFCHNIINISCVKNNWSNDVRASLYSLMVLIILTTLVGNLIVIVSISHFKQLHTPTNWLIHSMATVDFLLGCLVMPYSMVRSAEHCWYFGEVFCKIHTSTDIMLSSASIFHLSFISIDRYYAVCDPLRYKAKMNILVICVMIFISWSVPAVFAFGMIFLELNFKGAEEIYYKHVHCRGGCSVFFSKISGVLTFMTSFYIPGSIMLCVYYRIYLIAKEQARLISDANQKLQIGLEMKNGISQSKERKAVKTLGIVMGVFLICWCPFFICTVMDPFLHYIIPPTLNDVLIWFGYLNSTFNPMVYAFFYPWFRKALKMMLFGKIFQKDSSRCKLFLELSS
Method in brief: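 In vitro cAMP functional assay with antagonism read as reversal of the response to the endogenous agonist beta-PEA. Efficacy was scaled so that 100% equals 0% minimum stimulation. Residual beta-PEA stimulation was taken at the highest test-compound concentration. Values are means of at least two independent experiments, with duplicates typically within a twofold margin.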

[15] = target: Neuromedin-K receptor (Homo sapiens) (UniProt P29371); assay: Displacement of [3H]SR 142801 from human recombinant NK3 receptor expressed in CHO cells; format: cell-based; conditions: concentration not given here
Sequence of Neuromedin-K receptor (Homo sapiens) (P29371 whole entry): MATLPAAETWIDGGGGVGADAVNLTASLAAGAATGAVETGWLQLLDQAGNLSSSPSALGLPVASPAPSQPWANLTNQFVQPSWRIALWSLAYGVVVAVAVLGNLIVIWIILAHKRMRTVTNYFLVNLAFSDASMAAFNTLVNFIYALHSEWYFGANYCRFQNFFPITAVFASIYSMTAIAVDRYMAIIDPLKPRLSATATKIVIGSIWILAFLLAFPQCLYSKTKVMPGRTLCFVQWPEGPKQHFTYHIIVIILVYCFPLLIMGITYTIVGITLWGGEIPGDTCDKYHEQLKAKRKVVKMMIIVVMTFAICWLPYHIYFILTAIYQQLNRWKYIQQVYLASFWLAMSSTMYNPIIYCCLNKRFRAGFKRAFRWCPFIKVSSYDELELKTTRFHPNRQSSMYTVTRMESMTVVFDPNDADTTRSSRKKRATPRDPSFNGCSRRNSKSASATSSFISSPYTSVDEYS

[16] = target: Vasopressin V1a receptor (Homo sapiens) (UniProt P37288); assay: Displacement of [3H]AVP from human recombinant V1a receptor expressed in H recombinant CHO cells; format: cell-based; conditions: concentration not given here
Sequence of Vasopressin V1a receptor (Homo sapiens) (P37288 whole entry, looked up): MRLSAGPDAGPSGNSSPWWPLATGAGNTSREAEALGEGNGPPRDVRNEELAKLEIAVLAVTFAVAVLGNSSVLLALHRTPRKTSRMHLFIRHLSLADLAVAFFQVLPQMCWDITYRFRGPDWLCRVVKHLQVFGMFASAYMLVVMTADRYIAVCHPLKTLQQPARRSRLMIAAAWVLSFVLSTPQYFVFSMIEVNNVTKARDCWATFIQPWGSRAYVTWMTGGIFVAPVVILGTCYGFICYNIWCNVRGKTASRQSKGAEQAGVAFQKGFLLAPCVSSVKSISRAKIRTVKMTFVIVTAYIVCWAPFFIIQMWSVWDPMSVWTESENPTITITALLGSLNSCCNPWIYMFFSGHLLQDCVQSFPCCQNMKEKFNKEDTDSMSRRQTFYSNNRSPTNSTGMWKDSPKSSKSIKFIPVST

Rattus norvegicus [17] = species on record: Rattus norvegicus; assay: Displacement of [3H]flunitrazepam from BZD receptor in rat cerebral cortex; format: tissue-based; conditions: concentration not given here
[18] = target: Mu-type opioid receptor (Homo sapiens) (UniProt P35372); assay: Displacement of [3H]DAMGO from human recombinant mu opioid receptor expressed in HEK293 cells; format: cell-based; conditions: concentration not given here
[19] = target: Neuropeptide Y receptor type 1 (Homo sapiens) (UniProt P25929); assay: Displacement of [125I]peptide YY from human recombinant Y1 receptor expressed in […] cell; conditions: concentration not given here
Sequence of Neuropeptide Y receptor type 1 (Homo sapiens) (P25929 whole entry): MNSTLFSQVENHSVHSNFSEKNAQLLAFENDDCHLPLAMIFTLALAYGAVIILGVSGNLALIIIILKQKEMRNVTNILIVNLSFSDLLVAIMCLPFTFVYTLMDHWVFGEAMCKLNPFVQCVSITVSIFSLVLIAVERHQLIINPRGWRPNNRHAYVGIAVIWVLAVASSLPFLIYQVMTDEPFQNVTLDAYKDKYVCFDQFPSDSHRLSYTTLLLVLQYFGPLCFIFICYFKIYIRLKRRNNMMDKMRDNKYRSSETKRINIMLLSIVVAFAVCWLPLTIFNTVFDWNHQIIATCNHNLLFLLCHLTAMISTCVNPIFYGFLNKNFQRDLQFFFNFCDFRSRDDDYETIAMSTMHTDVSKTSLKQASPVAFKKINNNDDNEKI

[20] = Ratio of drug level in brain to plasma in mouse at 2.5 mg/kg, iv; format: ADME, organism-based; design: dose 2.5 mg/kg, route intravenous; conditions: read-out: BPR
Method in brief: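 Single-dose pharmacokinetics in mice with parenteral dosing, either 2.5 mg/kg iv or 5 mg/kg ip. Drug levels were measured in plasma, with brain exposure taken as the brain/plasma concentration ratio.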

[21] = target: Sodium-dependent noradrenaline transporter (Homo sapiens) (UniProt P23975); assay: Inhibition of human norepinephrine transporter at 10 uM
Sequence of Sodium-dependent noradrenaline transporter (Homo sapiens) (P23975 whole entry): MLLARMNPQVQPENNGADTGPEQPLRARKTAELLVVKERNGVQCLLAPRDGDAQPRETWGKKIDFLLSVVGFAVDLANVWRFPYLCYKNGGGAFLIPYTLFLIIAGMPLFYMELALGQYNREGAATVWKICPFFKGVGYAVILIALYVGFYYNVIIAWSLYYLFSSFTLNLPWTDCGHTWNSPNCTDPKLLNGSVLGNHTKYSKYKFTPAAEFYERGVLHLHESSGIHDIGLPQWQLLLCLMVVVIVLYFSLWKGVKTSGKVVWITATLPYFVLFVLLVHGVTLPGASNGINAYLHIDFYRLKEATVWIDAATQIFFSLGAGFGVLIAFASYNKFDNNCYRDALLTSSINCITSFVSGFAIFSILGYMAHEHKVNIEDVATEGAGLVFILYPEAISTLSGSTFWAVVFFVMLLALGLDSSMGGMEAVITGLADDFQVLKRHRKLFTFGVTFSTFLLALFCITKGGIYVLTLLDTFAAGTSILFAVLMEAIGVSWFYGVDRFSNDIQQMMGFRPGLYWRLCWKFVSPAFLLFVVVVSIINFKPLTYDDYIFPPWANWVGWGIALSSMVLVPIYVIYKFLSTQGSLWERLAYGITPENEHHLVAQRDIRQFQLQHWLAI

[22] = target: C-X-C chemokine receptor type 2 (Homo sapiens) (UniProt P25025); assay: Displacement of [125I]IL-8 from human recombinant CXCR2 receptor expressed in HEK293 cells; format: cell-based; conditions: concentration not given here
[23] = target: Adenosine receptor A1 (Homo sapiens) (UniProt P30542); assay: Displacement of [3H]DPCPX from human recombinant A1 receptor expressed in CHO cells; format: cell-based; conditions: concentration not given here
Sequence of Adenosine receptor A1 (Homo sapiens) (P30542 whole entry): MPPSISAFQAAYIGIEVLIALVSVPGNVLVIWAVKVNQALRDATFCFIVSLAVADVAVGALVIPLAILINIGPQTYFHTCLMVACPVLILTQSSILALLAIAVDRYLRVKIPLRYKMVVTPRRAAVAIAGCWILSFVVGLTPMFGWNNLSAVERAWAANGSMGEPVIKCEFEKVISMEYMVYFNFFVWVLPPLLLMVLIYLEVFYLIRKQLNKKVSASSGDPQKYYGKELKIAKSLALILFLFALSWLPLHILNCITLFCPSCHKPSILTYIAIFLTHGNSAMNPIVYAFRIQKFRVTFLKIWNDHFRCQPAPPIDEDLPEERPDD

CHO = assay: Displacement of [3H]DADLE from human recombinant delta 2 opioid receptor expressed in CHO cells; format: cell-based; conditions: dose or concentration not given here
[24] = target: 5-hydroxytryptamine receptor 5A (Homo sapiens) (UniProt P47898); assay: Displacement of [3H]LSD from human recombinant 5HT5A receptor expressed in CHO cells; format: cell-based; conditions: concentration not given here
[25] = target: 5-hydroxytryptamine receptor 7 (Homo sapiens) (UniProt P34969); assay: Displacement of [3H]LSD from human recombinant 5HT7 receptor expressed in CHO cells; format: cell-based; conditions: concentration not given here
Rattus norvegicus [26] = species on record: Rattus norvegicus; assay: Displacement of [3H]GABA from GABA receptor in rat cerebral cortex; format: tissue-based; conditions: concentration not given here
[27] = target: Thromboxane A2 receptor (Homo sapiens) (UniProt P21731); assay: Displacement of [3H]SQ 29548 from human recombinant TXA2 receptor expressed in HEK293 cells; format: cell-based; conditions: concentration not given here
[28] = target: B2 bradykinin receptor (Homo sapiens) (UniProt P30411); assay: Displacement of [3H]bradykinin from human recombinant bradykinin B2 receptor expressed in CHO cells; format: cell-based; conditions: concentration not given here
[29] = target: 5-hydroxytryptamine receptor 1B (Rattus norvegicus) (UniProt P28564); assay: Displacement of [125I]CYP from 5HT1B receptor expressed in rat cerebral cortex; format: tissue-based; conditions: concentration not given here
[30] = Cmax in mouse at 5 mg/kg, ip; format: ADME, organism-based; design: dose 5 mg/kg, route intraperitoneal; conditions: in vivo
Method in brief: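 Single-dose pharmacokinetics in mice comparing parenteral routes: intravenous at 2.5 mg/kg and intraperitoneal at 5 mg/kg. Plasma concentrations were followed over time. Bioavailability was derived for the ip route, and Cmax was taken from the ip plasma profile.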

[31] = target: Sodium-dependent serotonin transporter (Homo sapiens) (UniProt P31645); assay: Inhibition of human serotonin transporter at 10 uM
Rattus norvegicus [32] = species on record: Rattus norvegicus; assay: Inhibition of rat GABA chloride channel at 10 uM

Sequence of 5-hydroxytryptamine receptor 3A (Homo sapiens) (P46098 whole entry): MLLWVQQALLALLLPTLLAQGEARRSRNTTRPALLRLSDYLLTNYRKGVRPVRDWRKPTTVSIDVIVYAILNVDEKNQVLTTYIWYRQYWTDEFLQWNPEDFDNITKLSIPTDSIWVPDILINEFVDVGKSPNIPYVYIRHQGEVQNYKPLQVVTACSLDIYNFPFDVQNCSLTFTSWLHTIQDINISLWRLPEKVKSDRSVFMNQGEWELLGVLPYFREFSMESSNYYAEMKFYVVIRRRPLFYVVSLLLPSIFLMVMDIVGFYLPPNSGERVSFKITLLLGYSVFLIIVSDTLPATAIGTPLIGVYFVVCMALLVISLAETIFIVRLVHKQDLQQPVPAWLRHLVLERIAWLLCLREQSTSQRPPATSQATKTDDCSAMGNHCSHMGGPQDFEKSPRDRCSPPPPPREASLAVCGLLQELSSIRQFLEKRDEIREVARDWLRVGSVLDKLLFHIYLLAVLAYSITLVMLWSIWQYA

CCOc1cccc(NC(=O)c2ccc(N3CCCC3)c(C(F)(F)F)c2)c1
inhibition [1]: 9%
inhibition [2]: 9%
inhibition [3]: 4%
inhibition [4]: 7%
inhibition [5]: 15%
inhibition [6]: 6%
inhibition [7]: 23%
inhibition [8]: 0%
inhibition [9]: -1%
inhibition [10]: 19%
inhibition [11]: 21%
inhibition [12]: 13%
inhibition [13]: 38%
pIC50 [14]: 5.13
inhibition [15]: 22%
inhibition [16]: 9%
inhibition (Rattus norvegicus [17]): -8%
inhibition [18]: 42%
inhibition [19]: 4%
Kp [20]: 0.5
inhibition [21]: 44%
inhibition [22]: 2%
inhibition [23]: 50%
inhibition (CHO): 28%
inhibition [24]: 21%
inhibition [25]: 10%
inhibition (Rattus norvegicus [26]): 10%
inhibition [27]: 8%
inhibition [28]: 2%
inhibition [29]: 53%
Cmax [30]: 590 ng/mL
inhibition [31]: -7%
inhibition (Rattus norvegicus [32]): 63%
